Data set [1] concerns A549. In words: Cytotoxicity against human A549 cells up to 12.5 uM after 48 hrs by MTT assay. Type of data set: functional, cell-based.
The subject of data set [2] is A549. Nature of the data set: Cytotoxicity against human A549 cells at >= 25 uM after 48 hrs by MTT assay. It is filed as cell-based. The conditions noted are these: a549, 48 h. A general note: Formazan colour is commonly taken as a measure of viable cells.
The subject of data set [3] is dengue virus type 2. In words: Antiviral activity against Dengue virus 2 NGC infected in human A549 cells by CFI assay. It is filed as functional, organism-based. A digest of the protocol: (§1)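 CFI assay: A549 cells seeded 2 × 10^4/well, infected next day (MOI 0.3 for DENV-2) with compound-virus mixture for 1 h, then refed with compound-containing medium. On day 2 cells were methanol-fixed at 4°C and intracellular E protein detected by ELISA (4G2 primary, HRP anti-mouse secondary). EC50 is the average of two independent experiments.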

For data set [4], the system named is dengue virus type 1. In words: Antiviral activity against Dengue virus 1 MY10245 infected in human A549 cells by CFI assay. Type of data set: functional, organism-based. A digest of the protocol:
as §1

The subject of data set [5] is dengue virus type 2. In words: Antiviral activity against Dengue virus 2 MY10340 infected in human A549 cells by CFI assay. It is filed as functional, organism-based. The method, boiled down: as §1
Data set [6] has as its system dengue virus type 3. Nature of the data set: Antiviral activity against Dengue virus 3 MY22366 infected in human A549 cells by CFI assay. Type of data set: functional, organism-based. A digest of the protocol:
as §1

Data set [7] deals with dengue virus type 4. In words: Antiviral activity against Dengue virus 4 MY22713 infected in human A549 cells by CFI assay. Type of data set: functional, organism-based. A digest of the protocol:
as §1

Data set [8] relates to dengue virus type 2. In words: Antiviral activity against Dengue virus 2 NGC infected in human PBMC cells by plaque assay. Type of data set: functional, organism-based.
The nature of data set [9]: Cmax in CD-1 mouse at 25 mg/kg, po by LC-MS-MS analysis. It is filed as ADME, organism-based. Details: dose 25 mg/kg, route oral. The conditions noted are these: in vivo. The method, boiled down:
(§2)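 Female CD-1 mice dosed orally at 25 mg/kg, formulated at 2.5 mg/ml in 0.1 N HCl (1.5 equimolar), pH 3.5 with NaOH, topped off with 100 mM citrate pH 3.5. Blood taken from three animals per time point, 0.08–24 h. Plasma acetonitrile-methanol-acetic acid extract analysed by LC-MS-MS (LLOQ 9.2 ng/ml). Mean profile fitted noncompartmentally; F from dose-corrected p.o./i.v. AUC.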

Data set [10] in a line: Tmax in CD-1 mouse at 25 mg/kg, po by LC-MS-MS analysis. It is filed as ADME, organism-based. More on the design: dose 25 mg/kg, route oral. The note with it: in vivo. The method, boiled down: as §2
For data set [11], the system named is Mus musculus. Nature of the data set: AUC (0 to infinity) in CD-1 mouse at 25 mg/kg, po by LC-MS-MS analysis. It is filed as ADME, organism-based, Plasma. Details: time infinity, dose 25 mg/kg, route oral. The note with it: in vivo. The method, boiled down:
as §2

A short description of data set [12]: Oral bioavailability in CD-1 mouse at 25 mg/kg by LC-MS-MS analysis. The conditions noted are these: in vivo. Type of data set: ADME, organism-based. The method, boiled down: as §2
A short description of data set [13]: Volume of distribution in CD-1 mouse at 5 mg/kg, iv by LC-MS-MS analysis. It is filed as ADME, organism-based. More on the design: dose 5 mg/kg, route intravenous. The note with it: in vivo. The method, boiled down: (§3)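 Female CD-1 mice, single i.v. injection of 5 mg/kg (1 mg/ml) in pH 3.5 HCl/citrate formulation. Blood from three animals at 0.02–24 h; heparinized plasma extracted and quantified by LC-MS-MS (LLOQ 9.2 ng/ml). Noncompartmental analysis of the mean concentration-time profile.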

A short description of data set [14]: Clearance in CD-1 mouse at 5 mg/kg, iv by LC-MS-MS analysis. Details: dose 5 mg/kg, route intravenous. The note with it: in vivo. Type of data set: ADME, organism-based. A digest of the protocol: as §3
Data set [15] is described as follows: Half life in CD-1 mouse at 5 mg/kg, iv by LC-MS-MS analysis. Details: dose 5 mg/kg, route intravenous. The note with it: in vivo. It is filed as ADME, organism-based. A digest of the protocol: as §3
Data set [16] is described as follows: Cmax in Wistar rat at 24.8 mg/kg, po by LC-MS-MS analysis. Details: dose 24.8 mg/kg, route oral. It is filed as ADME, organism-based. The conditions noted are these: in vivo. A digest of the protocol: (§4)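 Female Wistar rats, fasted overnight until 4 h post-dose, given 24.8 mg/kg orally in pH 3.5 HCl/citrate solution. Serial blood sampling from groups of three, 0.17–48 h. Plasma quantified by LC-MS-MS (LLOQ 9.2 ng/ml). Noncompartmental fit of mean profile; bioavailability from dose-corrected AUC ratio versus i.v.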

The nature of data set [17]: Tmax in Wistar rat at 24.8 mg/kg, po by LC-MS-MS analysis. It is filed as ADME, organism-based. Details: dose 24.8 mg/kg, route oral. The note with it: in vivo. A digest of the protocol:
as §4

The subject of data set [18] is Rattus norvegicus. Nature of the data set: AUC (0 to infinity) in Wistar rat at 24.8 mg/kg, po by LC-MS-MS analysis. Type of data set: ADME, organism-based, Plasma. Details: time infinity, dose 24.8 mg/kg, route oral. The note with it: in vivo. A digest of the protocol:
as §4

Data set [19] is described as follows: Oral bioavailability in Wistar rat at 24.8 mg/kg by LC-MS-MS analysis. The note with it: in vivo. It is filed as ADME, organism-based. The method, boiled down:
as §4

Data set [20] can be described thus: Volume of distribution at steady state Wistar rat at 5.9 mg/kg, iv by LC-MS-MS analysis. It is filed as ADME, organism-based. More on the design: dose 5.9 mg/kg, route intravenous. The conditions noted are these: in vivo, read-out: Vdss. A digest of the protocol:
(§5)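 Female Wistar rats given 5.9 mg/kg i.v. in pH 3.5 HCl/citrate formulation. Serial blood from groups of three rats, 0.17–48 h. Heparinized plasma extracted with acetonitrile-methanol-acetic acid, LC-MS-MS quantification (LLOQ 9.2 ng/ml); noncompartmental analysis of mean profile.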

Data set [21] in a line: Clearance in Wistar rat at 5.9 mg/kg, iv by LC-MS-MS analysis. The conditions noted are these: in vivo. Type of data set: ADME, organism-based. More on the design: dose 5.9 mg/kg, route intravenous. A digest of the protocol: as §5
A short description of data set [22]: Half life in Wistar rat at 5.9 mg/kg, iv by LC-MS-MS analysis. The conditions noted are these: in vivo. Type of data set: ADME, organism-based. Details: dose 5.9 mg/kg, route intravenous. The method, boiled down:
as §5

The test system of data set [23] is dengue virus type 2. In words: Antiviral activity against Dengue virus 2 NGC infected in human A549 cells after 2 days by CFI assay in presence of 40 mg/ml human serum albumin. Type of data set: functional, organism-based. The conditions noted are these: A549, 48 h. The method, boiled down:
(§6)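 Modified CFI: A549 cells infected with DENV-2 New Guinea C (MOI 0.3) for 1 h without compound. Inoculum then replaced with medium containing compound dilutions plus the stated HSA and/or AGP. On day 2, cells methanol-fixed and intracellular E protein detected by ELISA (4G2 primary, HRP anti-mouse secondary); EC50 derived.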

The test system of data set [24] is dengue virus type 2. Nature of the data set: Antiviral activity against Dengue virus 2 NGC infected in human A549 cells after 2 days by CFI assay in presence of 2 mg/ml alpha-1-acid glycoprotein. It is filed as functional, organism-based. The note with it: A549, 48 h. The method, boiled down:
as §6

Data set [25] has as its system dengue virus type 2. Nature of the data set: Antiviral activity against Dengue virus 2 NGC infected in human A549 cells after 2 days by CFI assay in presence of 40 mg/ml human serum albumin and 2 mg/ml alpha-1-acid glycoprotein. Type of data set: functional, organism-based. The conditions noted are these: A549, 48 h. The method, boiled down: as §6
In data set [26] the test system is A549. Nature of the data set: Cytotoxicity against human A549 cells up to 25 uM after 48 hrs by MTT assay. It is filed as functional, cell-based.
Data set [27] has as its system dengue virus type 2. In words: Antiviral activity against Dengue virus 2 TSV01 infected in AG129 mouse assessed as reduced viremia by 25 mg/kg, po BID for 3 days measured on day 4 by plaque assay. It is filed as functional. A digest of the protocol: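 AG129 mice (lacking IFN-α/β and IFN-γ receptors) were inoculated i.p. with 2 × 10^6 PFU DENV-2 in 0.4 ml. Immediately afterwards, 0.2 ml compound in ethanol-PEG-D5W (10:30:60) was given by oral gavage twice daily for 3 days. Day-4 blood viremia was measured by plaque assay; 6 or 8 mice per group.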

The structures appear in SMILES notation.

The term EC50 denotes the concentration that produces a half-maximal response. A word on the Cmax: it is the peak of the concentration-time curve. The Tmax is the time from dosing to the highest level. One may read the AUC as the area under the concentration-time curve, a measure of exposure. Lower therefore signals low exposure. Usually bioavailability stands for dose-corrected exposure relative to a reference, in per cent. Low readings indicate poor availability, high ones good availability. What is called clearance is the rate of elimination divided by the concentration. Read a high clearance as efficient removal. What is called half-life is the time needed for the level to fall by half in the phase considered.

On to `C#C[C@@]1(O)[C@H](O)[C@@H](CO)O[C@H]1n1cc(C(N)=O)c2c(N)ncnc21`, for which the Activity result was “Not toxic” in data set [1], “Non-toxic” in [2] and “Not toxic” in data set [26]. The EC50 in data set [3] turned out to be 2.61 µM; in data set [4] it was 2.27 µM; in [5] it was 1.62 µM; in [6] it was 1.94 µM; in data set [7], 6.99 µM; in data set [8], 5 µM. In addition, the EC50 in data set [23] was determined as 4.76 µM; in data set [24] it was 2.52 µM; in data set [25], 4.64 µM. Also, the Cmax in data set [9] and in [16] was 0.27 µM in each case. For the same compound, the Tmax in data set [10] was determined as 1 h; in [17], 0.17 h. The exposure (AUC) in [11] was 420 nM·h; in data set [18], 3150 nM·h. Besides, the bioavailability in data set [12] was found to be 1%; in data set [19] it was 2%. Moreover, the Vd in [13] was found to be 0.26 L/kg; in [20], 2.71 L/kg. Besides, the results for the clearance in [14] and in data set [21] were 1.31 L/h/kg and 0.539 L/h/kg, respectively. In addition, the half-life in data set [15] is 1.31 h; in [22], 8.33 h.

In the case of `C#C[C@@]1(O)[C@H](O)[C@@H](CO)O[C@H]1n1ccc2c(N)ncnc21`, the EC50 in [3] amounted to 1.64 µM; in data set [4] it was 2.61 µM; in [5], 1.12 µM; in [6] it was 0.46 µM; in data set [7] it was 0.7 µM; in data set [8], 0.58 µM. The “fold change (FC)” value in data set [27] stood at 10.

The values are drawn from ChEMBL document CHEMBL1629704, “Inhibition of dengue virus by an ester prodrug of an adenosine analog” (Antimicrob Agents Chemother, 2010).
